# Results taken from ChEMBL document CHEMBL3112561, “Small molecule disruptors of the glucokinase-glucokinase regulatory protein interaction: 2. Leveraging structure-based drug design to identify analogues with improved pharmacokinetic profiles” (J Med Chem, 2014).
# Activity calls are given as the source filed them. The rule behind the calls is not given here.
# Legend:
# [1] = Intrinsic clearance in rat liver microsomes at 1 uM after 30 mins in presence of NADPH; type: ADME; conditions: read-out: CLH
# [2] = target: T1, Glucokinase regulatory protein (Homo sapiens, UniProt Q14397); experiment: Inhibition of fluorescein-labeled human GK interaction with biotin-labeled human GKRP incubated for 20 mins prior to addition of fluorescein-labeled GK measured after 2 to 4 hrs by Alpha Screen assay
# T1 sequence (Q14397 whole entry): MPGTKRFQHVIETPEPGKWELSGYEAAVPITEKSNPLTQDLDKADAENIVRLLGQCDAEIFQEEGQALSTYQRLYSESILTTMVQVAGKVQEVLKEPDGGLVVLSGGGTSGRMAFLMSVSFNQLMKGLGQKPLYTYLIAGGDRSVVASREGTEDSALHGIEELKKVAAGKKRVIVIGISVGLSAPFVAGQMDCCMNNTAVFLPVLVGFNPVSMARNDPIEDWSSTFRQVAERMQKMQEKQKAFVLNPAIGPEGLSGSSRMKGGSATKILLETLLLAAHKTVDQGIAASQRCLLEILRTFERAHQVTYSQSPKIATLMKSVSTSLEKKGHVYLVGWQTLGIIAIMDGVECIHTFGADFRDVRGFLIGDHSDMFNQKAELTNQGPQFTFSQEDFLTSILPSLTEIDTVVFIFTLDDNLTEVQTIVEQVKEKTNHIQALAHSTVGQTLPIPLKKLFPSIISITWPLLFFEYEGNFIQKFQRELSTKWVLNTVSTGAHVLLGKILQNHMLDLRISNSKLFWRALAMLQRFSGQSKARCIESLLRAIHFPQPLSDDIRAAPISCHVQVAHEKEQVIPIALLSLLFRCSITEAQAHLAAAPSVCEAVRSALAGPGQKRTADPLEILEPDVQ
# [3] = target: T2, Glucokinase regulatory protein (Mus musculus, UniProt Q91X44); experiment: Induction of GK translocation from nucleus to cytoplasm of mouse hepatocytes preincubated for 20 mins followed by glucose challenge measured after 40 mins by Hoechst 33342 staining-based assay; type: cell-based, Hepatocyte
# T2 sequence (Q91X44 whole entry): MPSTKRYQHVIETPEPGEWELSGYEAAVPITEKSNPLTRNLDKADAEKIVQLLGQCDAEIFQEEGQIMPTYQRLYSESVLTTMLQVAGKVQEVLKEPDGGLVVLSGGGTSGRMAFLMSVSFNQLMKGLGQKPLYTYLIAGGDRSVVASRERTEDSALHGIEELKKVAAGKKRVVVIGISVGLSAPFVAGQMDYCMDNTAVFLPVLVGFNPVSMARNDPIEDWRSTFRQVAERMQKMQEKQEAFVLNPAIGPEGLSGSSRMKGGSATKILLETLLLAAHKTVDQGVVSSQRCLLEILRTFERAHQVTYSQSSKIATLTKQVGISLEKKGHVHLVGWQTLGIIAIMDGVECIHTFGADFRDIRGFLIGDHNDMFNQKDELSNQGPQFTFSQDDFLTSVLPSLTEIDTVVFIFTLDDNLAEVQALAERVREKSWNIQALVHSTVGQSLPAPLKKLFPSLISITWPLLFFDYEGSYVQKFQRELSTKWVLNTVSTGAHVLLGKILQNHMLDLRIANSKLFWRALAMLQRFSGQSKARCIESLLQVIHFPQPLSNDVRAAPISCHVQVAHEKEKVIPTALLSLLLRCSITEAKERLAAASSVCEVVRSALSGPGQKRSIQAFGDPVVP
# [4] = Intrinsic clearance in human liver microsomes at 1 uM after 30 mins in presence of NADPH; type: ADME; conditions: read-out: CLH
# [5] = Volume of distribution at steady state in rat at 2 mg/kg, iv; type: ADME, organism-based; set-up: dose 2 mg/kg, route intravenous; conditions: in vivo, read-out: Vdss
# Outline: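 Intravenous PK at 2 mg/kg in 100% DMSO; steady-state volume of distribution derived from plasma profile.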
# [6] = Oral bioavailability in rat at 10 mg/kg; type: ADME, organism-based; conditions: in vivo
# [7] = Mean residence time in rat at 10 mg/kg, po; type: ADME, organism-based; set-up: dose 10 mg/kg, route oral; conditions: in vivo
# Outline: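 Oral PK at 10 mg/kg in 1% Tween 80, 2% HPMC, 97% water, […]; mean residence time from plasma profile.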
# [8] = Clearance in rat at 2 mg/kg, iv; type: ADME, organism-based; set-up: dose 2 mg/kg, route intravenous; conditions: in vivo
# Liver microsome = experiment: Drug metabolism in rat liver microsomes assessed as oxidative metabolite formation; type: ADME
# Mus musculus = experiment: Antidiabetic activity in insulin-resistant db/db mouse assessed as reduction of fed blood glucose level at 50 mg/kg, po measured at 4 to 8 hrs; type: functional, organism-based; set-up: dose 50 mg/kg
# Outline: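 Fed db/db mice from 8–9 wk of age, acclimatized 1 wk; retro-orbital bleed at 8:00 AM, glucose by meter, randomized, only 300–500 mg/dL included. Oral gavage at 9:00 AM in 2% HPMC/1% Tween 80, pH 2.2 (MSA). Blood glucose at 4 and 8 h post-dose versus vehicle groups (n ≥ 7); ANCOVA.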
SMILES,microsomal CLint at 1 µM [1] [µL/min/mg],IC50 [2] [nM],EC50 [3] [nM],microsomal CLint at 1 µM [4] [µL/min/mg],also measured
Nc1csc(S(=O)(=O)N2CCN(c3ccc(C(O)(C(F)(F)F)C(F)(F)F)cc3)CC2)c1,90,324,> 12500,–,–
CC(O)(c1ccc(N2CCN(S(=O)(=O)c3cccs3)C[C@@H]2CN2CCC(F)(F)CC2)cc1)C(F)(F)F (mixture of isomers),349,439,> 12500,280,–
Nc1ccc(S(=O)(=O)N2CCN(c3ccc(C(O)(C(F)(F)F)C(F)(F)F)cc3)CC2)cc1,49,484,> 12500,–,–
O=S(=O)(c1cccs1)N1CCN(c2ccc(C(O)(C(F)(F)F)C(F)(F)F)cc2)CC1,150,–,–,–,–
Nc1ccc(S(=O)(=O)N2CCN(c3ccc(C(O)(C(F)(F)F)C(F)(F)F)cc3)C(C#CC3CC3)C2)cn1 (racemic),61,779,> 12500,52,–
CC1CS(=O)(=O)CCN1C[C@H]1CN(S(=O)(=O)c2cccs2)CCN1c1ccc(C(C)(O)C(F)(F)F)cc1 (mixture of isomers),93,90,> 12500,132,–
Nc1cccc(S(=O)(=O)N2CCN(c3ccc(C(O)(C(F)(F)F)C(F)(F)F)cc3)CC2)c1,59,645,> 12500,–,–
C[C@](O)(c1ccc(N2CCN(S(=O)(=O)c3cccs3)C[C@@H]2CN2[C@H]3COC[C@@H]2[C@H](O)C3)cc1)C(F)(F)F,114,16,4760,135,–
CC(O)(c1ccc(N2CCN(S(=O)(=O)c3cccs3)C[C@@H]2CN2C3CCC2COC3)cc1)C(F)(F)F (mixture of isomers),> 399,2,239,320,–
CC(O)(c1ccc(N2CCN(S(=O)(=O)c3cccs3)C[C@@H]2CN2[C@H]3COC[C@H]2[C@H](O)C3)cc1)C(F)(F)F (mixture of isomers),321,44,1690,302,–
CC#C[C@H]1CN(S(=O)(=O)c2ccc(N)nc2)CCN1c1ccc([C@](C)(O)C(F)(F)F)cc1,–,–,–,–,Vd [5]: 3.7 L/kg; bioavailability [6]: 57%; MRT [7]: 2.9 h
Nc1ccc(S(=O)(=O)N2CCN(c3ccc(C(O)(C(F)(F)F)C(F)(F)F)cc3)CC2)s1,128,252,> 12500,–,–
Nc1ccccc1S(=O)(=O)N1CCN(c2ccc(C(O)(C(F)(F)F)C(F)(F)F)cc2)CC1,237,–,> 12500,–,–
CC(C)(C)C#CC1CN(S(=O)(=O)c2ccc(N)nc2)CCN1c1ccc(C(O)(C(F)(F)F)C(F)(F)F)cc1 (racemic),90,1430,> 12500,< 14,–
Nc1cc(S(=O)(=O)N2CCN(c3ccc(C(O)(C(F)(F)F)C(F)(F)F)cc3)CC2)ccn1,27,8630,> 12500,–,–
C[C@H]1COCCN1C[C@H]1CN(S(=O)(=O)c2cccs2)CCN1c1ccc(C(C)(O)C(F)(F)F)cc1 (mixture of isomers),> 399,7,820,451,–
C[C@@](O)(c1ccc(N2CCN(S(=O)(=O)c3cccs3)C[C@@H]2CN2[C@@H]3COC[C@H]2[C@@H](O)C3)cc1)C(F)(F)F,155,25,1670,99,–
CCC#CC1CN(S(=O)(=O)c2ccc(N)nc2)CCN1c1ccc(C(O)(C(F)(F)F)C(F)(F)F)cc1 (racemic),109,56,2930,< 14,–
Nc1ncc(S(=O)(=O)N2CCN(c3ccc(C(O)(C(F)(F)F)C(F)(F)F)cc3)CC2)cn1,< 14,–,–,–,–
Nc1ccc(S(=O)(=O)N2CCN(c3ccc(C(O)(C(F)(F)F)C(F)(F)F)cc3)CC2)cn1,< 14,–,> 12500,< 14,clearance [8]: 2 mL/min/kg; Vd [5]: 1.41 L/kg; bioavailability [6]: 71%; Drug metabolism (Liver microsome): Not Active; MRT [7]: 8.4 h
CS(=O)(=O)c1ccc([C@@H](CC2CCCC2)C(=O)Nc2nccs2)cc1,–,–,–,–,Activity (Mus musculus): Active
CC(O)(c1ccc(N2CCN(S(=O)(=O)c3cccs3)C[C@@H]2CN2CC3(COC3)C2)cc1)C(F)(F)F (mixture of isomers),120,524,> 12500,83,–
C[C@](O)(c1ccc(N2CCN(S(=O)(=O)c3cccs3)C[C@@H]2CN2[C@@H]3COC[C@H]2[C@@H](O)C3)cc1)C(F)(F)F,112,56,> 12500,131,–
O=S(=O)(c1ccccc1)N1CCN(c2ccc(C(O)(C(F)(F)F)C(F)(F)F)cc2)CC1,94,1010,> 12500,–,–
CC(O)(c1ccc(N2CCN(S(=O)(=O)c3cccs3)C[C@@H]2CN2CCS(=O)(=O)CC2)cc1)C(F)(F)F (mixture of isomers),50,343,> 12500,92,–
CC(O)(c1ccc(N2CCN(S(=O)(=O)c3cccs3)C[C@@H]2CN2[C@H]3COC[C@H]2[C@@H](O)C3)cc1)C(F)(F)F (mixture of isomers),141,26,1290,125,–
